Most compounds without a hit are left out; they make up all but 2.5% or so of the library.
SENP8 block-1: inhibitors of human SENP8 protease; Q96LD8; actives 0.64% (n = 360,000); recombinant SENP8, Nedd8 substrate fluorescence; AID 602440; inhibition, % at 20 µM; in the data active = inhibition mostly above about 40%, no sharp cut-off; inactive = mostly below about 27%
SENP8 block-2: SENP8 protease inhibition; Q96LD8; purified SENP8, Z-RLRGG-aminoluciferin cleavage, luminescence; inhibition, % at 10 µM; actives 1.2% (n = 330,000); in the data active = inhibition above about 50%
SENP6 inh: SENP6 protease inhibition. Recombinant SENP6 catalytic domain, aminoluciferin luminescence. inhibition, % at 10 µM. actives 1.8% (n = 330,000);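 active = inhibition above about 50% at the single tested dose, limit read from the data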;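 also: plate controls were DMSO wells with enzyme for no effect and DMSO wells lacking enzyme for full effect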
SENP1 FRET inh: inhibitors of human SENP1 SUMO protease catalytic domain; recombinant SENP1 catalytic domain, CyPet-SUMO1-YPet FRET cleavage; actives 0.21% (n = 360,000); inhibition, % at 10 µM;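 active = inhibition at least 30% at 10 µM, raw YFP signal under a set limit, fluorescence ratio 0.5 to 1.5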;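 also: 0% = enzyme with DMSO and 100% = no enzyme wells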
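Controls: no-enzyme wells low, DMSO-plus-enzyme wells high control. Test system: human recombinant His6-tagged SENP1 catalytic domain enzyme. Reagent: SFCypet-SUMO1-SFYpet FRET protein substrate, 25 nM final. Doses: one dose per compound, 10 µM, 0.5% DMSO. Detection: FRET, CFP and YFP emission. Timing: 50 min reaction at room temperature.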
SENP7 inh: blocks the human protease SENP7; inhibition, % at 5 µM; recombinant SENP7, Z-RLRGG-aminoluciferin luminescence, 40 min; actives 1.5% (n = 330,000); Q9BQF6;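 active = inhibition above about 50% at the single test dose, limit read from the data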;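 also: plate controls were DMSO with enzyme for no effect and no enzyme buffer wells for full effect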
Target sequence (Q9BQF6 706-1050 limits assumed): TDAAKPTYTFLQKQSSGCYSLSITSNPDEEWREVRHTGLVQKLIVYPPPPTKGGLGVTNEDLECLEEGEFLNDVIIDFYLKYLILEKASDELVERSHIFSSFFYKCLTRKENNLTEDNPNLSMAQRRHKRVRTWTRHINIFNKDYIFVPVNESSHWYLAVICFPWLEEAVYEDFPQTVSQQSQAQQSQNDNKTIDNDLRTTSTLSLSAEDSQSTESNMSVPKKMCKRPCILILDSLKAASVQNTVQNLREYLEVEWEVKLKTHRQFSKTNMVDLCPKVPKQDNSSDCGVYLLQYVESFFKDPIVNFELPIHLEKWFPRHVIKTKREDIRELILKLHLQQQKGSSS
SENP8 conf: confirmation of human SENP8 protease inhibitors | inhibition, % at 12.5 µM | shares compounds with SENP7 inh | actives 40% (n = 6,200) | Recombinant SENP8, Z-RLRGG-aminoluciferin luminescence, 60 min;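 active = mean inhibition across replicates above about 50%, limit read from the data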
SENP6 conf: human SENP6 inhibition, confirmed. shares compounds with SENP7 inh. recombinant SENP6, Z-RLRGG-aminoluciferin luminescence. inhibition, % at 12.5 µM. actives 58% (n = 6,200). AID 488915
SENP7 conf: confirmation of human SENP7 protease inhibitors; actives 69% (n = 6,200); recombinant SENP7, Z-RLRGG-aminoluciferin luminescence, 40 min; AID 488917; inhibition, % at 12.5 µM; shares compounds with SENP7 inh
Casp3 select: caspase-3 inhibition (SENP selectivity assay). purified caspase-3, Z-DEVD-aminoluciferin luminescence, 60 min. actives 60% (n = 6,200). shares compounds with SENP7 inh. inhibition, % at 12.5 µM;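 active = mean inhibition above about 50%, limit read from the data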;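 also: plate controls were enzyme with DMSO for no effect and wells without caspase-3 for full effect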
Luc interf: luminescence interference (SENP counter-screen). shares compounds with SENP7 inh. Pre-incubated SENP8/Z-RLRGG-aminoluciferin, luciferase luminescence interference. inhibition, % at 12.5 µM. actives 39% (n = 6,200). AID 488919;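 active = mean inhibition above about 50% when retested at one dose, limit read from the data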;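 also: plate controls were DMSO wells with completed reaction for no effect and substrate without enzyme for full effect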
* hit, by the source's call; i = inactive; · = no result given.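 The calls were made as follows, unless noted: active = mean inhibition above about 50% in the one-dose retest (limit read from the data); inactive = the rest.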

SMILES | SENP8 block-1 | SENP8 block-2 | SENP6 inh | SENP1 FRET inh | SENP7 inh | SENP8 conf | SENP6 conf | SENP7 conf | Casp3 select | Luc interf
Cc1cccc(C(=O)Nc2nnc(S(=O)(=O)N(C)Cc3ccco3)s2)c1 | -136 | -1 | 8 | -14 | 5 | · | · | · | · | ·
CNC(=O)[C@@H]1CCC(=O)N1 | 26 | -10 | -14 | 2 | -12 | · | · | · | · | ·
COc1cc(/C=N/O)ccc1OCc1ccc(C(=O)O)cc1 | 15 | 96* | 97* | -2 | 100* | 97* | 100* | 104* | 98* | 99*
COc1ccc2cc(C#N)c(SCC(=O)N3CCCC3)nc2c1 | -255 | 3 | -13 | -27 | -3 | · | · | · | · | ·
O=C(O)CCCc1ccc2c(c1)CCc1ccccc1-2 | -29 | 34 | 50* | 1 | -14 | 77* | 76* | 88* | 68* | 81*
N#C/C(=C\c1cccn1S(=O)(=O)c1cccc([N+](=O)[O-])c1)S(=O)(=O)c1ccc(F)cc1 | 9 | · | · | -1 | · | · | · | · | · | ·
COc1cccc2cc(-c3nnc(-c4ccccc4)o3)c(=O)oc12 | -223 | 74* | 92* | -9 | 90* | 0 | 2 | 3 | 5 | 10
COc1ccccc1N1CCN(C(=O)CC(NC(=O)c2ccccc2Cl)c2ccccc2)CC1 (centres undefined) | 9 | 0 | -12 | -2 | -4 | · | · | · | · | ·
Cc1cccc(/C(N)=N/OC(=O)c2cccs2)c1 | 22 | 91* | 88* | 3 | 97* | 95* | 96* | 101* | 97* | 96*
O=C(Nc1nccs1)c1ccc2ccccc2c1 | -1 | 69* | 73* | -2 | 72* | 81* | 80* | 93* | 71* | 80*
O=C(c1cc(-c2ccc3c(c2)OCO3)on1)N1CCCCC1 | -10 | 66* | 78* | 3 | 72* | 34 | 74* | 93* | 68* | 8
C/C(=N/OC(=O)c1ccccc1)c1oc(C)nc1C | 20 | 48 | 62* | 3 | 78* | 67* | 67* | 90* | 87* | 52*
COc1ccccc1-c1nc2cc3ccccc3cc2nc1-c1ccccc1 | -144 | 6 | 51* | -27 | 4 | -4 | 3 | -5 | -3 | -3
O=C(CSCc1ccccc1)N=Nc1c(O)[nH]c2ccccc12 | 35 | 1 | 10 | 3 | 3 | · | · | · | · | ·
CCCCSc1nc2c(cnn2-c2ccccc2)c(=O)n1N | 16 | 44 | 82* | 2 | 68* | 69* | 67* | 88* | 63* | 48
Cc1ccc(S(=O)(=O)N(CC(=O)N2CCOCC2)c2ccc(C(C)C)cc2)cc1 | 0 | -2 | -6 | 1 | -2 | · | · | · | · | ·
CN(C)c1ccc(N=Nc2nc3ccccc3n2C)cc1 | 50* | 97* | 100* | 5 | 100* | 95* | 101* | 103* | 89* | 36
CCCn1c(/C=C/c2ccccc2)nc2ccccc21 | -305 | 62* | 72* | 1 | 70* | 86* | 84* | 95* | 75* | 81*
O=C(Nc1ccc(C2SCCS2)cc1)c1ccccc1 | -9 | 53* | 50 | -1 | 92* | 2 | 2 | 28 | 23 | 7
Cc1c(C(N)=O)sc2ncn(CC(=O)N(C)C3CCCCC3)c(=O)c12 | 9 | 5 | 19 | -3 | 3 | · | · | · | · | ·
CCOC(=O)C1=CCC(c2ccccc2)N(S(=O)(=O)c2ccccc2C)C1 (centres undefined) | 0 | · | · | 2 | · | · | · | · | · | ·
CC(=O)c1ccc(NC(=O)C(C)Sc2nnc3ccccn23)cc1 (centres undefined) | -49 | -15 | -4 | 2 | -6 | · | · | · | · | ·
Cc1ccc(-c2[nH]ncc2CN2CCN(C(=O)c3cccs3)CC2)cc1C | -4 | -14 | -15 | 1 | -5 | · | · | · | · | ·
CCOC(=O)Nc1cccc(C(=O)O)c1 | 5 | 35 | 61* | 1 | 55* | 52* | 54* | 86* | 34 | 71*
